Experimental data reported in ChEMBL document CHEMBL2417357, “Synthesis and antiprotozoal activities of benzyl phenyl ether diamidine derivatives” (Eur J Med Chem, 2013).
The source made the active and inactive calls. No cut-off for these calls is given here.

Legend:
[1] = system: Plasmodium falciparum; assay: Antiplasmodial activity against chloroquine-resistant Plasmodium falciparum K1; format: functional, organism-based
Outline: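 Chloroquine-resistant K1 strain tested in vitro. IC50 is the average of duplicate determinations.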

[2] = Selectivity index, ratio of IC50 for rat L6 cells to IC50 for chloroquine-resistant Plasmodium falciparum K1; format: toxicity, cell-based; conditions: read-out: Ratio IC50
Outline: (§1)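 SI = IC50 in rat L6 myoblasts / IC50 against the parasite (T. b. rhodesiense STIB900 or P. falciparum K1). Each IC50 is the average of duplicate determinations.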

[3] = system: Trypanosoma brucei rhodesiense; assay: Antitrypanosomal activity against Trypanosoma brucei rhodesiense STIB900 after 72 hrs by Alamar blue assay; format: functional, organism-based; conditions: STIB900, 72 h
[4] = Selectivity index, ratio of IC50 for rat L6 cells to IC50 for Trypanosoma brucei rhodesiense STIB900; format: toxicity, cell-based; conditions: read-out: Ratio IC50; outline: as §1
[5] = system: L6; assay: Cytotoxicity against rat L6 cells after 72 hrs by Alamar blue assay; format: cell-based; conditions: L6, 72 h
Outline: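 Rat L6 myoblast cells; cytotoxic IC50 taken as the average of duplicate determinations.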

[6] = system: Trypanosoma brucei rhodesiense; assay: Antitrypanosomal activity against Trypanosoma brucei rhodesiense STIB900 infected in NMRI mouse assessed as cured animal at 20 mg/kg, ip administered for 4 days; format: functional, organism-based; parameters: dose 20 mg/kg
Outline: (§2)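 Acute model in female NMRI mice infected with T. b. rhodesiense STIB900. Single daily doses given for four days, intraperitoneally or orally. Mice surviving 60 days post-infection without parasitaemia relapse counted as cured; result reported as cured/infected out of 4 mice per group, with mean survival in days.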

[7] = system: Trypanosoma brucei rhodesiense; assay: Antitrypanosomal activity against Trypanosoma brucei rhodesiense STIB900 infected in NMRI mouse assessed as mean survival days at 20 mg/kg, ip administered for 4 days; format: functional; conditions: route intraperitoneal
Outline: (§3)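 Female NMRI mice, acute infection model with T. b. rhodesiense STIB900. Compound given as a single daily dose for four days, intraperitoneally or orally. Cure means survival to 60 days post-infection without parasitaemia relapse. Mean survival recorded in days.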

[8] = system: Trypanosoma brucei rhodesiense; assay: Antitrypanosomal activity against Trypanosoma brucei rhodesiense STIB900 infected in NMRI mouse assessed as mean survival days at 2 mg/kg, ip administered for 4 days; format: functional; conditions: route intraperitoneal; outline: as §3
[9] = system: Trypanosoma brucei rhodesiense; assay: Antitrypanosomal activity against Trypanosoma brucei rhodesiense STIB900 infected in NMRI mouse assessed as cured animal at 2 mg/kg, ip administered for 4 days; format: functional, organism-based; parameters: dose 2 mg/kg; outline: as §3
[10] = Selectivity index, ratio of IC50 for rat L6 cells to IC50 for amastigotes of Leishmania donovani; format: toxicity, cell-based; conditions: read-out: Ratio IC50
Outline: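 SI = IC50 in rat L6 myoblasts / IC50 against L. donovani MHOM/SD/62/IS-CL2D axenic amastigotes. The amastigote IC50 is the average of at least two determinations; the L6 IC50 is the average of duplicates.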

[11] = system: Trypanosoma brucei rhodesiense; assay: Antitrypanosomal activity against Trypanosoma brucei rhodesiense STIB900 infected in NMRI mouse assessed as mean survival days at 25 mg/kg, po administered for 4 days; format: functional; outline: as §3
[12] = system: Trypanosoma brucei rhodesiense; assay: Antitrypanosomal activity against Trypanosoma brucei rhodesiense STIB900 infected in NMRI mouse assessed as cured animal at 25 mg/kg, po administered for 4 days; format: functional, organism-based; parameters: dose 25 mg/kg; outline: as §2
[13] = system: Trypanosoma brucei rhodesiense; assay: Antitrypanosomal activity against Trypanosoma brucei rhodesiense STIB900 infected in NMRI mouse assessed as cured animal at 100 mg/kg, po administered for 4 days; format: functional, organism-based; parameters: dose 100 mg/kg; outline: as §2
[14] = system: Trypanosoma brucei rhodesiense; assay: Antitrypanosomal activity against Trypanosoma brucei rhodesiense STIB900 infected in NMRI mouse assessed as mean survival days at 100 mg/kg, po administered for 4 days; format: functional; outline: as §3
[15] = system: Leishmania donovani; assay: Antileishmanial activity against amastigotes of Leishmania donovani MHOM/SD/62/IS-CL2D; format: functional, organism-based
Outline: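 Axenic amastigotes of L. donovani MHOM/SD/62/IS-CL2D; IC50 taken as the average of at least two determinations.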

[16] = system: Trypanosoma brucei rhodesiense; assay: Antitrypanosomal activity against Trypanosoma brucei rhodesiense STIB900 infected in NMRI mouse assessed as mean survival days at 5 mg/kg, ip administered for 4 days; format: functional; conditions: route intraperitoneal; outline: as §3
[17] = system: Trypanosoma brucei rhodesiense; assay: Antitrypanosomal activity against Trypanosoma brucei rhodesiense STIB900 infected in NMRI mouse assessed as cured animal at 5 mg/kg, ip administered for 4 days; format: functional, organism-based; parameters: dose 5 mg/kg; outline: as §2

## N=C(N)c1cccc(COc2cccc(C(=N)N)c2)c1
[1]
  IC50: 0.121 µM
[2]
  selectivity ratio: 198
[3]
  IC50: 0.097 µM
[4]
  selectivity ratio: 248
[5]
  IC50: 24 µM
[6]
  Activity: inactive
[7]
  MSD: 19.8 days

## Nc1nc(N)nc(Nc2ccc([As]3SCC(CO)S3)cc2)n1 (centres undefined) [MELARSOPROL]
[4]
  selectivity ratio: 1220
[8]
  MSD: >60 days
[9]
  Activity: Active

## N=C(N)c1ccc(OCc2cccc(C(=N)N)c2)cc1
[1]
  IC50: 0.035 µM
[2]
  selectivity ratio: 168
[3]
  IC50: 0.024 µM
[4]
  selectivity ratio: 250
[5]
  IC50: 5.93 µM
[6]
  Activity: inactive
[7]
  MSD: 25.25 days

## Cl.Cl.N/C(=N\O)c1cccc(COc2c(Br)cc(/C(N)=N/O)cc2Br)c1
[1]
  IC50: 7.56 µM
[10]
  selectivity ratio: < 1
[2]
  selectivity ratio: 4
[3]
  IC50: 6.89 µM
[4]
  selectivity ratio: 4
[11]
  MSD: 20.75 days
[12]
  Activity: inactive
[5]
  IC50: 26.8 µM
[13]
  Activity: Active
[14]
  MSD: >60 days
[15]
  IC50: 61.1 µM

## N=C(N)c1ccc(COc2ccc(C(=N)N)cc2)cc1
[1]
  IC50: 0.078 µM
[10]
  selectivity ratio: < 14
[16]
  MSD: 22.5 days
[2]
  selectivity ratio: 89
[3]
  IC50: 0.091 µM
[4]
  selectivity ratio: 77
[17]
  Activity: inactive
[5]
  IC50: 6.96 µM
[15]
  IC50: 8.77 µM

## N=C(N)c1ccc(COc2c(Cl)cc(C(=N)N)cc2Cl)cc1
[1]
  IC50: 0.014 µM
[10]
  selectivity ratio: 4
[16]
  MSD: 30.25 days
[2]
  selectivity ratio: 2020
[3]
  IC50: 0.024 µM
[4]
  selectivity ratio: 1170
[17]
  Activity: inactive
[5]
  IC50: 28.5 µM
[15]
  IC50: 6.4 µM

## Cl.Cl.N/C(=N\O)c1ccc(COc2ccc(/C(N)=N/O)cc2)cc1
[1]
  IC50: 9.49 µM
[10]
  selectivity ratio: < 1
[2]
  selectivity ratio: < 1
[3]
  IC50: > 238 µM
[4]
  selectivity ratio: < 1
[11]
  MSD: >31.7 days
[5]
  IC50: 8.28 µM
[14]
  MSD: >46.25 days
[15]
  IC50: > 100 µM

## N=C(N)c1cccc(COc2ccc(C(=N)N)cc2Cl)c1
[1]
  IC50: 0.051 µM
[10]
  selectivity ratio: 5
[16]
  MSD: 24.5 days
[2]
  selectivity ratio: 275
[3]
  IC50: 0.007 µM
[4]
  selectivity ratio: 1900
[17]
  Activity: inactive
[5]
  IC50: 13.9 µM
[15]
  IC50: 2.91 µM
